Source: PubChem BioAssay (The Scripps Research Institute Molecular Screening Center)
HSP90 refold inh: HSP90 refolding inhibition in rabbit reticulocyte lysate | luciferase refolding luminescence, 3 h | inhibition, % at 5.6 µM | 290,000 tested, 0.91% active | AID 1789;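 active means inhibition above the screen-wide mean plus 3 SD, computed separately per campaign, cut at about 16% in these data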;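 further: 0% = DMSO wells and 100% = 60 µM geldanamycin wells; inhibitors lower the luminescence because luciferase stays unfolded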
STAT3 act: activators of IL-6 induced STAT3 signaling; U3A cells, IL-6 STAT3-luciferase reporter, luminescence; 100% = signal with IL-6 EC80 alone; activation (% of control), % at 5.6 µM; 190,000 tested, 0.91% active; AID 871;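 active means activation above the screen-wide mean of compound activation plus 3 SD, cut at about 130% in these data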;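 further: 0% = background luminescence of wells with medium and substrate only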
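Material: STAT1-lacking human U3A cells, STAT3 luciferase reporter | Benchmarks: IL-6-only wells as 100% reference | Probe or stimulus: IL-6 (33 ng/mL) | Timing: Compound 1 h, then IL-6 6 h at 37 °C | Detection: Luminescence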
STAT3 inh: reduces IL-6 driven STAT3 reporter signal. inhibition, % at 5.5 µM. 190,000 tested, 0.89% active. U3A cells, IL-6 STAT3-luciferase reporter, luminescence; host cell line lacks STAT1;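 active means inhibition above the mean inhibition across all screened compounds plus 3 SD, cut at about 44% in these data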;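 further: 0% = DMSO only wells and 100% = 100 µM nifuroxazide control wells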
STAT1 blocker: inhibitors of IFN-gamma induced STAT1 signaling. AID 920. inhibition, % at 5.5 µM. 200,000 tested, 0.35% active. NIH 3T3 STAT1-luciferase reporter, luminescence;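 active means inhibition above a set limit, the mean inhibition across all tested compounds plus 3 SD, cut at about 34% in these data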;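 further: 0% = IFN-gamma with DMSO and 100% = IFN-gamma with 300 µM nifuroxazide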
HSP90 inh confirm: HSP90 inhibition, confirmation assay; 2,300 tested, 64% active; shares compounds with HSP90 refold inh; rabbit reticulocyte lysate, luciferase refolding luminescence, 3 h; inhibition, % at 5.9 µM; in the data active means inhibition above about 18%;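 further: 0% = vehicle wells and 100% = reference inhibitor wells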
luciferase ctr: firefly luciferase inhibition, HSP90 counter-screen; inhibition, % at 5.9 µM; 2,300 tested, 48% active; purified native firefly luciferase, luminescence; shares compounds with HSP90 refold inh;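 active means inhibition above the mean inhibition of all tested sample wells plus 3 SD, cut at about 10% in these data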;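 further: 0% = DMSO with luciferase and 100% = wells lacking luciferase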
Target sequence (P08659 whole entry, looked up): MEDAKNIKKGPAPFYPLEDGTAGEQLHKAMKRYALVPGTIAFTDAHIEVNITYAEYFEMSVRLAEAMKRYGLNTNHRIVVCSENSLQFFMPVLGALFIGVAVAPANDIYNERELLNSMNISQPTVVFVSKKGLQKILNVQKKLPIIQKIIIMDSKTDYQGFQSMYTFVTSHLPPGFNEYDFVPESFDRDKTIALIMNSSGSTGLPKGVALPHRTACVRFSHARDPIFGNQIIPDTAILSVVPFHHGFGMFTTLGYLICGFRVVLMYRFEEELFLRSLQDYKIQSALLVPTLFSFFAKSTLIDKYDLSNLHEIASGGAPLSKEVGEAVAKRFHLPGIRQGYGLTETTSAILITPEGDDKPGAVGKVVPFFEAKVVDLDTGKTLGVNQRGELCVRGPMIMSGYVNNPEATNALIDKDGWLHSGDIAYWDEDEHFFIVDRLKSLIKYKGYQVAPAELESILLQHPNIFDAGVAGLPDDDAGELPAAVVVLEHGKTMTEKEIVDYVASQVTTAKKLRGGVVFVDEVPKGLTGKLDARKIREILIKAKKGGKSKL
* = called active by the depositor. In the library only some 2% were active in any assay of this set; here they are far more common.

For Cc1nnc(N/N=C/c2ccc(-c3ccccc3F)o2)n1N the results were HSP90 refold inh 65*, STAT3 act 121, STAT3 inh -23, STAT1 blocker -29, HSP90 inh confirm 18* and luciferase ctr -11.
Screening Clc1cccc(-c2ccc(CNCCCN3CCOCC3)o2)c1 returned HSP90 refold inh 27*, STAT3 act 100, STAT3 inh 4, STAT1 blocker -3, HSP90 inh confirm 1 and luciferase ctr -4.
`COc1cc(/C=N/Nc2ccc(Cl)c(C(=O)O)c2)ccc1OC(=O)c1ccc(F)cc1` gave HSP90 refold inh 60*, HSP90 inh confirm 73* and luciferase ctr -17.
O=C(Oc1ccc2ccccc2c1)C1CCC1 was read as HSP90 refold inh 37*, HSP90 inh confirm -3 and luciferase ctr -16.
Cc1cc(C(=O)Nc2ccc(Cl)cc2)c(C)n1-c1ccccc1 was read as HSP90 refold inh 81*, HSP90 inh confirm 81* and luciferase ctr 80*.
`CC(NC(=O)CNC(=O)C1CCCCC1)c1ccc(S(N)(=O)=O)cc1` (configuration not stated) gave HSP90 refold inh 32*, HSP90 inh confirm -1 and luciferase ctr 0.
For CC1CCN(c2c([N+](=O)[O-])nn(-c3ccc4c(c3)OCCO4)[n+]2[O-])CC1 the results were HSP90 refold inh 17*, STAT3 act 96, STAT3 inh 12, STAT1 blocker 0, HSP90 inh confirm 14 and luciferase ctr -5.
`CCCOc1ccc(C(=O)NC(=S)Nc2nc3ccc(C)cc3s2)cc1` gave HSP90 refold inh -4, STAT3 act 102, STAT3 inh 5 and STAT1 blocker -11.
COC(=O)c1ccc2nc(NC(=O)C(C)(C)C)sc2c1 was read as HSP90 refold inh 67*, STAT3 act 16, STAT3 inh 100*, STAT1 blocker 74*, HSP90 inh confirm 78* and luciferase ctr 73*.
For Cc1ccc(-n2ncc3c(NCCCN4CCOCC4)ncnc32)c(C)c1 the results were HSP90 refold inh 1, STAT3 act 102, STAT3 inh 7 and STAT1 blocker 1.
For O=C(NNS(=O)(=O)c1ccc([N+](=O)[O-])cc1)c1ccc([N+](=O)[O-])cc1 the results were HSP90 refold inh -2.
For COC(=O)c1ccc(/C=N/Nc2nc(N3CCCCC3)nc(N3CCCCC3)n2)cc1 the results were HSP90 refold inh 1, STAT3 act 96, STAT3 inh 16 and STAT1 blocker 1.
CC1NC(=S)N(Cc2ccccc2)C1=O (configuration not stated) was read as HSP90 refold inh 1.
Screening CN(C)CC(C)(C)CNS(=O)(=O)c1ccc(OC(F)(F)F)cc1 returned HSP90 refold inh -7, STAT3 act 103, STAT3 inh -2 and STAT1 blocker -2.
Screening COc1ccc(-c2cc3nc[nH]c(=O)c3s2)cc1 returned HSP90 refold inh 6, STAT3 act 76, STAT3 inh 33 and STAT1 blocker -19.
Screening Cc1cccnc1NC(=O)CN1C(=O)COc2ccc(Cl)cc21 returned HSP90 refold inh 18*, HSP90 inh confirm 3 and luciferase ctr -3.
`O=S(=O)(c1cc(F)ccc1F)N1CCN(C2CCCCC2)CC1` gave HSP90 refold inh 0.
`Cc1ccccc1-n1sc2cc(F)ccc2c1=O` gave HSP90 refold inh -3, STAT3 act 92, STAT3 inh 16 and STAT1 blocker 9.
Cc1ccc(NCC(O)C(O)C(O)CO)c(N=Nc2ccccc2)c1C (configuration not stated) was read as HSP90 refold inh 24*, HSP90 inh confirm -17 and luciferase ctr -6.
Screening CC(c1ccco1)N(C(=O)COc1ccc(Cl)cc1)c1ccccn1 (configuration not stated) returned HSP90 refold inh 20*, STAT3 act 104, STAT3 inh 4, STAT1 blocker -2, HSP90 inh confirm 0 and luciferase ctr -10.
Screening Nc1cc([N+](=O)[O-])cc2oc(-c3ccccc3)cc12 returned HSP90 refold inh 7.
For CCOc1ccc(OCc2cccc(C(=O)N3CCOCC3)c2)cc1 the results were HSP90 refold inh 61*, STAT3 act 17, STAT3 inh 96*, STAT1 blocker 82*, HSP90 inh confirm 70* and luciferase ctr 73*.
